From PMC7231973 (Neurobiology of Stress, 2019)
Where two headings read alike, the source gives them in different places.

What was measured:
GABAARs [1] = conditions: ref Parakala et al., 2019; cited from earlier work
traumatic brain injury = conditions: ref Wright et al., 2014, Skolnick et al.; cited from earlier work
humans = conditions: 500 mg intravenously (iv.); ref Merryman et al., 1954; cited from earlier work
[2] = cited from earlier work
synaptic GABAARs = conditions: ref Wafford et al., 2009; Jensen et al., 2013; cited from earlier work
human GABAAR α2β1γ2 [3] = target: T1, human GABAAR α2β1γ2 (Homo sapiens, UniProt P18505+P18507+P47869); conditions: value marked #, ref Hogenkamp et al. (2014) and Carter et al. (1997); cited from earlier work
acute migraine = conditions: in vivo; cited from earlier work
PPD = conditions: cited from earlier work
human GABAAR α4β3δ = human GABAAR α4β3δ (Homo sapiens, UniProt O14764+P28472+P48169); experiment: Voltage-clamp, modulation of GABA EC10 response in Xenopus laevis oocytes; type: cell-based; conditions: maximum modulation of the GABA EC10 response, mean ± S.E.M. (n = 3)
How it was run: (§1)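 Human GABAAR subtypes expressed in Xenopus laevis oocytes. The GABA EC10 (the concentration giving 10% of the maximal GABA response) was determined for each oocyte. Test compound was pre-applied for 30 s, then co-applied with EC10 GABA. Response = (I GABA EC10 + modulator / I GABA EC10) × 100, where I = current. Concentration-effect data were fitted to a four-parameter logistic equation.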

human GABAAR α1β2γ2 = human GABAAR α1β2γ2 (Homo sapiens, UniProt P14867+P18507+P47870); experiment: as above; type: cell-based; conditions: maximum modulation of the GABA EC10 response, mean ± S.E.M. (n = 3)
How it was run: as §1

human GABAAR α2β2γ2 = human GABAAR α2β2γ2 (Homo sapiens, UniProt P18507+P47869+P47870); experiment: Voltage-clamp, modulation of GABA EC10 response in Xenopus laevis oocytes; type: cell-based; conditions: maximum modulation of the GABA EC10 response, mean ± S.E.M. (n = 3)
hippocampal DGGNs = conditions: ref Modgil et al., 2017, cited from earlier work
human GABAAR α1β1γ2 = human GABAAR α1β1γ2 (Homo sapiens, UniProt P14867+P18505+P18507); experiment: Voltage-clamp, modulation of GABA EC10 response in Xenopus laevis oocytes; type: cell-based; conditions: maximum modulation of the GABA EC10 response, mean ± S.E.M. (n = 3)
How it was run: as §1

human GABAAR α2β1γ2 [4] = target: T1, human GABAAR α2β1γ2; experiment: Voltage-clamp, modulation of GABA EC10 response in Xenopus laevis oocytes; type: cell-based; conditions: maximum modulation of the GABA EC10 response, mean ± S.E.M. (n = 3)
[5] = rodents; ref Irwin et al., 2015; cited from earlier work
GABAARs [6] = conditions: ref Harrison and Simmonds, 1984; cited from earlier work
[7] = ref Harrison and Simmonds, 1984; cited from earlier work
[8] = target: extrasynaptic (α4β2δ) GABAARs (Mus musculus, UniProt P22933+P63137+Q9D6F4); experiment: Tonic current; type: cell-based; conditions: 1 μM; VB neuron of P21 mouse; reversed by bicuculline 20 μM
How it was run: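 Holding current was taken from the same −70 mV VB neuron recordings in P21 mouse horizontal slices. All-points histograms of holding current were compared under control, after test compound (1 μM), and after co-application of bicuculline (20 μM).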

[9] = tested on: patients with moderate to severe major depressive disorder; conditions: oral treatment for 14 days; ref Gunduz-Bruce et al., 2019; cited from earlier work
[10] = target: synaptic (α1β2γ2) GABAARs (Mus musculus, UniProt P22723+P62812+P63137); experiment: mIPSCs recorded from thalamic VB neurons in horizontal slice; type: cell-based; conditions: 1 μM, 10 min; VB neuron of P21 mouse, −70 mV
How it was run: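 GABAAR mIPSCs were recorded at −70 mV from thalamic VB neurons in horizontal slices from P21 mice. Recordings were made under control conditions and after 10 min of test compound at 1 μM. mIPSC decay was examined.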

rodent seizure models = conditions: ref Hogenkamp et al., 2014; cited from earlier work

Sequence of human GABAAR α1β2γ2 (P14867 28-456): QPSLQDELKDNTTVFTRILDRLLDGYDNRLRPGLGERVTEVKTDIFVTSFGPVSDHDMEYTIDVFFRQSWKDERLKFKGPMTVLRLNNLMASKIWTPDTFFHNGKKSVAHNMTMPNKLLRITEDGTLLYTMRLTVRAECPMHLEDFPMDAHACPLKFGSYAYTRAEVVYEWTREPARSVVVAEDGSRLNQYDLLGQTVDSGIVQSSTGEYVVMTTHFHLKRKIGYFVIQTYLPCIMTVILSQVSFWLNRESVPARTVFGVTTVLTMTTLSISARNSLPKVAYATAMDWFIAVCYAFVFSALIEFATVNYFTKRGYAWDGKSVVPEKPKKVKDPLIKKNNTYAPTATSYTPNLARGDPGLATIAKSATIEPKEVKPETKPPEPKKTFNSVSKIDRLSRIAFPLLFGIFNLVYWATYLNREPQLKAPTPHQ
Sequence of human GABAAR α1β2γ2 (P47870 26-512): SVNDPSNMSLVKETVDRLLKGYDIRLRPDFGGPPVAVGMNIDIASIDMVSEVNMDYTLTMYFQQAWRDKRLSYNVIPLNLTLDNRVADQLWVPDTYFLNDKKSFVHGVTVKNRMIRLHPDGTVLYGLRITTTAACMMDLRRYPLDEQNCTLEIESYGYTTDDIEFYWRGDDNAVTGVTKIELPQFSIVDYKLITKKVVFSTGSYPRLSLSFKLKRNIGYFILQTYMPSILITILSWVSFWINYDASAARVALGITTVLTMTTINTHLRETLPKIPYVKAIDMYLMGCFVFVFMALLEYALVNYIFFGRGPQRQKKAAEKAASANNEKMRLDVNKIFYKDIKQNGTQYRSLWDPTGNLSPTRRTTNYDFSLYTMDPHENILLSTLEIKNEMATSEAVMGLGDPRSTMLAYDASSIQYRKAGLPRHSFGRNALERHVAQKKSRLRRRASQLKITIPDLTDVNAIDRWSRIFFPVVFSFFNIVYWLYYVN
Sequence of human GABAAR α1β2γ2 (P18507 40-475): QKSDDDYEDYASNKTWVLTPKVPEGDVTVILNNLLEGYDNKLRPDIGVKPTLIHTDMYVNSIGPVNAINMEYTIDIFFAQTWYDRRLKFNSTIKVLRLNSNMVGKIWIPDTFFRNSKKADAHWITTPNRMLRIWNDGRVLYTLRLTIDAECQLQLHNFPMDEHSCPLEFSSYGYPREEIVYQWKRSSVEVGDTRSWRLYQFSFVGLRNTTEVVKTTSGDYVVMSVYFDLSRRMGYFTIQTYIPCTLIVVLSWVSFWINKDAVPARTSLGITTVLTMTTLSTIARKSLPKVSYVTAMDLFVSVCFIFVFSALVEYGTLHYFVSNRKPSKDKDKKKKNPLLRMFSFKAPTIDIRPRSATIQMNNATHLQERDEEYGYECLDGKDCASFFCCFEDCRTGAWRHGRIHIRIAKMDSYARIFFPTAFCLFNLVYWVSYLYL
Sequence of human GABAAR α1β1γ2 (P14867 28-456): as the sequence (P14867 28-456) above
Sequence of human GABAAR α1β1γ2 (P18505 26-474): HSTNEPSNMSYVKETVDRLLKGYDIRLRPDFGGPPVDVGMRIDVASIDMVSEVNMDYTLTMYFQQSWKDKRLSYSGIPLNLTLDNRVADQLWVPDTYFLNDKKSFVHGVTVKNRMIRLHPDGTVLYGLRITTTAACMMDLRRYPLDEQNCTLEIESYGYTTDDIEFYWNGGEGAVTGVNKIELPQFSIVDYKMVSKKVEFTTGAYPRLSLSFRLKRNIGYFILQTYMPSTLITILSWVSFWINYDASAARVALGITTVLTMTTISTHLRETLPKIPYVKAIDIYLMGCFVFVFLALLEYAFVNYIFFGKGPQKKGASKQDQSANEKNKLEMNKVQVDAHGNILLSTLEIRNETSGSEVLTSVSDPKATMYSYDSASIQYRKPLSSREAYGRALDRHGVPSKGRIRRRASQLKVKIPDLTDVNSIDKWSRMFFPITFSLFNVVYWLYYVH
Sequence of human GABAAR α1β1γ2 (P18507 40-475): as the sequence (P18507 40-475) above
Sequence of human GABAAR α4β3δ (P48169 36-554): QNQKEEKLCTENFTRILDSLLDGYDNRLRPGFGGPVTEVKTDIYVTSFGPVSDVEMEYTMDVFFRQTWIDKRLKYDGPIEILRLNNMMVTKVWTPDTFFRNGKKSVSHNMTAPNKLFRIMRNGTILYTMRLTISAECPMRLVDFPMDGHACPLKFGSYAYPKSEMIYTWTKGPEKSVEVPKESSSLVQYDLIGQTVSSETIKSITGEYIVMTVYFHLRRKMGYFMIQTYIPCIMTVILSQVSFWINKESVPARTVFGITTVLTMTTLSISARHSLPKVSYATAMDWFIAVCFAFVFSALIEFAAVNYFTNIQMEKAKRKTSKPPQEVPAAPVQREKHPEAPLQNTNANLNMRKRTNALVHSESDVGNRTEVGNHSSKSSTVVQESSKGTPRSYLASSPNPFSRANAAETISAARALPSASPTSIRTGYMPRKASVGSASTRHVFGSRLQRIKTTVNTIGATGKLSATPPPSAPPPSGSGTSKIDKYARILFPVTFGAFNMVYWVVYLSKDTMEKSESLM
Sequence of human GABAAR α4β3δ (P28472 26-473): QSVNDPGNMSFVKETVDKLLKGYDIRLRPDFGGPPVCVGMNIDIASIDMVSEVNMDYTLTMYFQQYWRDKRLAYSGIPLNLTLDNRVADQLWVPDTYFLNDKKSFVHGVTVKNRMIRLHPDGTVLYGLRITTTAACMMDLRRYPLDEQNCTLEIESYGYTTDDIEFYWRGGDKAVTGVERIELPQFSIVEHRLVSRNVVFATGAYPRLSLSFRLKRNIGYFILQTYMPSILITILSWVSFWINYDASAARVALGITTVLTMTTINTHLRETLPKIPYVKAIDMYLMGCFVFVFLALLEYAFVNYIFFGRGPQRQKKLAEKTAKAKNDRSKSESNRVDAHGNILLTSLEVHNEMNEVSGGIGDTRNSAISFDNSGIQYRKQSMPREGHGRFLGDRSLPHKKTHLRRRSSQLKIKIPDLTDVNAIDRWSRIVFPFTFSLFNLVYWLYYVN
Sequence of human GABAAR α4β3δ (O14764 25-452): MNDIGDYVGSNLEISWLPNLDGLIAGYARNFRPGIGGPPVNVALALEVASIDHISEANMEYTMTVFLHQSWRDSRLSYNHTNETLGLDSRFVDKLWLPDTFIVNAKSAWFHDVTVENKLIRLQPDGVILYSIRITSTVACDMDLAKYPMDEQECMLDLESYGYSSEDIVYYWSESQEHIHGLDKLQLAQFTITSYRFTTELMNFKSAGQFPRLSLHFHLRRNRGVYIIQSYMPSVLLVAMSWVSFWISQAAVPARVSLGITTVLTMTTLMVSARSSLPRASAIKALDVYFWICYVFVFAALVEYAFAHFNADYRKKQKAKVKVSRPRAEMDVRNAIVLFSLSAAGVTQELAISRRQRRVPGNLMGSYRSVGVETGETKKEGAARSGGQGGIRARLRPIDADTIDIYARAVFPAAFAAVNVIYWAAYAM
T1 sequence (P47869 29-451): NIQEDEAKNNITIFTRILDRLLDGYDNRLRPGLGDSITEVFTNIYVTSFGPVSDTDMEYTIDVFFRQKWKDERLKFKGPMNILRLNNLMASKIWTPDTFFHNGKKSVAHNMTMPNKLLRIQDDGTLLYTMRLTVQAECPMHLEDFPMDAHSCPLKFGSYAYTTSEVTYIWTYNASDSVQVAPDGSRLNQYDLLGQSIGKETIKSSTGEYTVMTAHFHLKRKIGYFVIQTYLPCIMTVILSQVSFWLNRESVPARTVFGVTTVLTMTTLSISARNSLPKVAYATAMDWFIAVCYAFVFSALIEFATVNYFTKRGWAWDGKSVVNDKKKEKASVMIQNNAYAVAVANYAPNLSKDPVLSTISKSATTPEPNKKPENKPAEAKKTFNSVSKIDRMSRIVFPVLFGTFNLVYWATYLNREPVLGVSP
T1 sequence (P18505 26-474): as the sequence (P18505 26-474) above
T1 sequence (P18507 40-475): as the sequence (P18507 40-475) above
Sequence of human GABAAR α2β2γ2 (P47869 29-451): as the sequence (P47869 29-451) above
Sequence of human GABAAR α2β2γ2 (P47870 26-512): as the sequence (P47870 26-512) above
Sequence of human GABAAR α2β2γ2 (P18507 40-475): as the sequence (P18507 40-475) above
Sequence of synaptic (α1β2γ2) GABAARs (P62812 28-455): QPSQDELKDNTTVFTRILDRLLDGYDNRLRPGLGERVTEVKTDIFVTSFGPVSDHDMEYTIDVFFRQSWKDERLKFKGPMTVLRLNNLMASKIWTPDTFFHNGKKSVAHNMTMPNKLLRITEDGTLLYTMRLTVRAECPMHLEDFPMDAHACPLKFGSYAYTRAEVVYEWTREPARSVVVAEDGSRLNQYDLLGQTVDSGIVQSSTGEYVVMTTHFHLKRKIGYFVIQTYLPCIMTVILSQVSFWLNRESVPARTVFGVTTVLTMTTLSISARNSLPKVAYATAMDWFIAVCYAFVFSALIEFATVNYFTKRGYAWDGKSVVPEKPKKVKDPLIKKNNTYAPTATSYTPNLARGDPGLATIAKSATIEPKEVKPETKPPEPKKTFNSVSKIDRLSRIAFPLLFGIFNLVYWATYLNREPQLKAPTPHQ
Sequence of synaptic (α1β2γ2) GABAARs (P63137 25-512 limits assumed): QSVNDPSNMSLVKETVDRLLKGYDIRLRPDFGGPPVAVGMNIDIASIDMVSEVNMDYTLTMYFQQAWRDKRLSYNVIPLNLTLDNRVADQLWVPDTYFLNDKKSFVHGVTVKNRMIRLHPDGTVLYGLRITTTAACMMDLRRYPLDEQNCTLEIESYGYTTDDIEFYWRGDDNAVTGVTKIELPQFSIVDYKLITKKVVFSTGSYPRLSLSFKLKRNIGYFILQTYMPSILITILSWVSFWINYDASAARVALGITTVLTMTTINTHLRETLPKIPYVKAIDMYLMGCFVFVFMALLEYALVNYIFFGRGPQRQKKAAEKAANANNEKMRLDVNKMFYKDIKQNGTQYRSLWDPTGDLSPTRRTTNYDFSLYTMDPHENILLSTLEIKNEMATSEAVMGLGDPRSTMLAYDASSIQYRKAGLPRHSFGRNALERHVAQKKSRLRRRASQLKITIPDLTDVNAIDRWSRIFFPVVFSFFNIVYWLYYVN
Sequence of synaptic (α1β2γ2) GABAARs (P22723 39-474): as the sequence (P18507 40-475) above

C=C[C@]12CCC(=O)C=C1CC[C@H]1[C@@H]3CC[C@H](C(C)=O)[C@@]3(C)CC[C@@H]12 [ORG OD 02-0]
direct interaction with GABAARs (GABAARs [1]): no direct interaction with GABAARs

CC(=O)[C@H]1CC[C@H]2[C@@H]3CCC4=CC(=O)CC[C@]4(C)[C@H]3CC[C@]12C [progesterone]
outcome in phase III trials, moderate to severe traumatic brain injury (traumatic brain injury): failed to meet primary criteria
effect in humans (humans): anesthetic effect

O=C(Nc1c(-c2cccs2)nc2ccccn12)c1ccc(Cl)cc1 [DS2]
CNS penetration ([2]; ref Wafford et al., 2009, Jensen et al., 2013): poor CNS penetration
activity on synaptic GABAARs (synaptic GABAARs): no activity

CC(=O)[C@H]1CC[C@H]2[C@@H]3CC[C@H]4C[C@](C)(O)CC[C@]4(C)[C@H]3CC[C@]12C [Ganaxolone, 3alpha-hydroxy-3beta-methyl-5alpha-pregnan-20-one]
Max Mod ± SEM (human GABAAR α2β1γ2 [3]): 700 ± 50^# % control
outcome in phase II trials, acute migraine (acute migraine): failed to demonstrate efficacy
outcome in PPD, preliminary findings (PPD; oral (p.o) dose of 1175 mg once per day for 28 days, ref trade press): not meeting primary endpoints
Max Mod ± SEM (human GABAAR α4β3δ): 1710 ± 534 % control
Max Mod ± SEM (human GABAAR α1β2γ2): 1151 ± 367 % control
Max Mod ± SEM (human GABAAR α2β2γ2): 646 ± 254 % control
sustained enhancement of tonic conductance (hippocampal DGGNs; in contrast to allopregnanolone): did not produce a sustained enhancement
acute effect on tonic current (hippocampal DGGNs): acutely increased the tonic current
Max Mod ± SEM (human GABAAR α1β1γ2): 1006 ± 241 % control

CC(=O)[C@H]1CC[C@H]2[C@@H]3CC[C@H]4C[C@H](O)CC[C@]4(C)[C@H]3CC[C@]12C [AlloP, 5α-pregnan-3α-ol-20-one]
Max Mod ± SEM (human GABAAR α4β3δ): 1401 ± 88 % control
Max Mod ± SEM (human GABAAR α2β1γ2 [4]): 878 ± 211 % control
brain concentration relative to that in plasma [5]: 3 ×
Max Mod ± SEM (human GABAAR α1β2γ2): 909 ± 68 % control
Max Mod ± SEM (human GABAAR α2β2γ2): 485 ± 257 % control
Max Mod ± SEM (human GABAAR α1β1γ2): 817 ± 62 % control

CC(=O)[C@H]1CC[C@H]2[C@@H]3CC[C@H]4C[C@@H](O)CC[C@]4(C)[C@H]3C(=O)C[C@]12C [betaxalone]
effect on GABAARs (GABAARs [6]): no effect
behavioural effect [7]: behaviourally inert

C[C@@]1(O)CC[C@H]2[C@H](CC[C@@H]3[C@@H]2CC[C@]2(C)[C@@H](C(=O)Cn4cc(C#N)cn4)CC[C@@H]32)C1 [SAGE-217, 3alpha-Hydroxy-3beta-methyl-21-(4-cyano-1H-pyrazol-1’-yl)-19-nor-5beta-pregnan-20-one]
tonic current [8]: enhance the tonic current
outcome of phase II study (PPD; 30 mg p.o. once a day for 14 days, reported by Sage): positive results
Max Mod ± SEM (human GABAAR α4β3δ): 783 ± 122 % control
Max Mod ± SEM (human GABAAR α2β1γ2 [4]): 851 ± 93 % control
Max Mod ± SEM (human GABAAR α1β2γ2): 823 ± 353 % control
depressive symptoms [9]: effective in reducing depressive symptoms
main side effects [9]: dizziness and somnolence/sedation
Max Mod ± SEM (human GABAAR α2β2γ2): 1355 ± 173 % control
duration of miniature inhibitory postsynaptic currents (mIPSCs) [10]: greatly prolong
Max Mod ± SEM (human GABAAR α1β1γ2): 488 ± 33 % control

CCOC(=O)Nc1ccc(NCc2c(C)cc(C)cc2C)cc1N [AA29504]
ratio of brain to plasma levels ([2]; ref Hoestgaard-Jensen et al., 2010): favorable ratio of brain to plasma levels

C[C@@]1(O)CC[C@@]2(C)[C@@H](CC[C@@H]3[C@@H]2CC[C@]2(C)[C@@H](c4cc(CO)on4)CC[C@@H]32)C1 [UCI-50027, 3-[3α-hydroxy-3β-methyl-5α-androstan-17β-yl]-5-(hydroxymethyl)isoxazole]
Max Mod ± SEM (human GABAAR α4β3δ): 919 ± 229 % control
Max Mod ± SEM (human GABAAR α2β1γ2 [4]): 277 ± 47 % control
Max Mod ± SEM (human GABAAR α1β2γ2): 587 ± 91 % control
Max Mod ± SEM (human GABAAR α2β2γ2): 595 ± 176 % control
Max Mod ± SEM (human GABAAR α1β1γ2): 472 ± 84 % control
anticonvulsant/anxiolytic therapeutic index (rodent seizure models): greater anticonvulsant/anxiolytic therapeutic index than ganaxolone
